According to ChEMBL document CHEMBL3779798, “Novel seleno- and thio-urea derivatives with potent in vitro activities against several cancer cell lines” (Eur J Med Chem, 2016):
pIC50: −log10 of the molar value.

Key:
Assay type in all cases: functional, cell-based
[1] = Anticancer activity against human BxPC3 cells assessed as inhibition of cell growth after 72 hrs by MTT assay; conditions: BXPC-3, 72 h
Outline: (§1)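 MTT assay at 3,000 cells/well. Cells treated with DMSO or seven concentrations from 0.5 to 50 µM for 24, 48 or 72 h. MTT added 3 h before the end point; formazan dissolved in DMSO and read at 570 and 630 nm. IC50 is the concentration giving 50% growth inhibition. Media: PANC-1, BxPC3 and 1205Lu in DMEM; DU145 and A549 in RPMI 1640; HT29, HCT116 and RKO in McCoy's 5A, all with 10% FBS and pen/strep, at 37 °C and 5% CO2.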

[2] = Anticancer activity against human BxPC3 cells assessed as inhibition of cell growth after 48 hrs by MTT assay; conditions: BXPC-3, 48 h; outline: as §1
A549 [3] = test: Anticancer activity against human A549 cells assessed as inhibition of cell growth after 48 hrs by MTT assay; conditions: A549, 48 h; outline: as §1
[4] = Anticancer activity against human HCT116 cells assessed as inhibition of cell growth after 48 hrs by MTT assay; conditions: HCT-116, 48 h; outline: as §1
[5] = Anticancer activity against human DU145 cells assessed as inhibition of cell growth after 24 hrs by MTT assay; conditions: DU-145, 24 h; outline: as §1
[6] = Anticancer activity against human BxPC3 cells assessed as inhibition of cell growth after 24 hrs by MTT assay; conditions: BXPC-3, 24 h; outline: as §1
[7] = Anticancer activity against human PANC1 cells assessed as inhibition of cell growth after 72 hrs by MTT assay; conditions: PANC-1, 72 h; outline: as §1
[8] = Anticancer activity against human 1205 Lu cells assessed as inhibition of cell growth after 72 hrs by MTT assay; outline: as §1
[9] = Anticancer activity against human PANC1 cells assessed as inhibition of cell growth after 24 hrs by MTT assay; conditions: PANC-1, 24 h; outline: as §1
[10] = Anticancer activity against human DU145 cells assessed as inhibition of cell growth after 48 hrs by MTT assay; conditions: DU-145, 48 h; outline: as §1
A549 [11] = test: Anticancer activity against human A549 cells assessed as inhibition of cell growth after 72 hrs by MTT assay; conditions: A549, 72 h; outline: as §1
[12] = Anticancer activity against human DU145 cells assessed as inhibition of cell growth after 72 hrs by MTT assay; conditions: DU-145, 72 h; outline: as §1
[13] = Anticancer activity against human HCT116 cells assessed as inhibition of cell growth after 72 hrs by MTT assay; conditions: HCT-116, 72 h; outline: as §1
[14] = Anticancer activity against human 1205 Lu cells assessed as inhibition of cell growth after 48 hrs by MTT assay; outline: as §1
[15] = Anticancer activity against human PANC1 cells assessed as inhibition of cell growth after 48 hrs by MTT assay; conditions: PANC-1, 48 h; outline: as §1
[16] = Anticancer activity against human 1205 Lu cells assessed as inhibition of cell growth after 24 hrs by MTT assay; outline: as §1
A549 [17] = test: Anticancer activity against human A549 cells assessed as inhibition of cell growth after 24 hrs by MTT assay; conditions: A549, 24 h; outline: as §1
[18] = Anticancer activity against human HCT116 cells assessed as inhibition of cell growth after 24 hrs by MTT assay; conditions: HCT-116, 24 h; outline: as §1

Compound	pIC50 (A549 [3])	pIC50 (A549 [11])	pIC50 (A549 [17])	pIC50 [1]	pIC50 [2]	pIC50 [4]	pIC50 [5]	pIC50 [6]	pIC50 [7]	pIC50 [8]	pIC50 [9]	pIC50 [10]	pIC50 [12]	pIC50 [13]	pIC50 [14]	pIC50 [15]	pIC50 [16]	pIC50 [18]
COc1cc2oc(=O)cc(CSC(=N)N)c2cc1OC	< 4.30	< 4.30	< 4.30	< 4.30	< 4.30	< 4.30	< 4.30	< 4.30	< 4.30	4.43	< 4.30	< 4.30	< 4.30	< 4.30	< 4.30	< 4.30	< 4.30	< 4.30
N=C(N)[Se]Cc1ccc([N+](=O)[O-])o1	4.99	5.05	4.64	4.81	4.40	5.43	< 4.30	4.37	4.87	4.89	< 4.30	< 4.30	4.81	5.42	4.80	4.81	4.72	4.84
N=C(N)[Se]Cc1ccc2ccccc2n1	4.82	5.09	4.40	5.11	4.77	4.71	4.71	4.44	5.02	5.15	4.74	4.94	5.14	4.97	5.00	4.80	4.84	4.53
N=C(N)[Se]Cc1ccc2c(c1)C(=O)c1ccccc1C2=O	5.66	5.72	5.05	< 4.30	< 4.30	4.90	4.67	< 4.30	4.50	4.95	< 4.30	5.21	5.09	5.23	4.84	< 4.30	4.76	< 4.30

Second part, led by results:

pIC50 (A549 [3])	pIC50 (A549 [11])	pIC50 (A549 [17])	Compound	pIC50 [1]	pIC50 [2]	pIC50 [4]	pIC50 [5]	pIC50 [6]	pIC50 [7]	pIC50 [8]	pIC50 [9]	pIC50 [10]	pIC50 [12]	pIC50 [13]	pIC50 [14]	pIC50 [15]	pIC50 [16]	pIC50 [18]
< 4.30	< 4.30	< 4.30	N=C(N)SCc1cc2c(cc1Br)OCO2	4.35	< 4.30	4.46	< 4.30	< 4.30	4.46	< 4.30	< 4.30	< 4.30	< 4.30	4.66	< 4.30	4.39	< 4.30	< 4.30
< 4.30	< 4.30	< 4.30	N=C(N)SCN1C(=O)c2ccccc2C1=O	< 4.30	< 4.30	< 4.30	< 4.30	< 4.30	< 4.30	< 4.30	< 4.30	< 4.30	< 4.30	< 4.30	< 4.30	< 4.30	< 4.30	< 4.30
< 4.30	< 4.30	< 4.30	N=C(N)SCc1nc2ccccc2nc1CSC(=N)N	< 4.30	< 4.30	< 4.30	< 4.30	< 4.30	< 4.30	< 4.30	< 4.30	< 4.30	< 4.30	< 4.30	< 4.30	< 4.30	< 4.30	< 4.30
< 4.30	< 4.30	< 4.30	N=C(N)SCc1ccc(-n2cccc2)cc1	4.61	< 4.30	< 4.30	< 4.30	< 4.30	4.39	< 4.30	< 4.30	< 4.30	4.50	4.50	< 4.30	< 4.30	< 4.30	< 4.30
< 4.30	< 4.30	< 4.30	N=C(N)SCc1ccc([N+](=O)[O-])o1	< 4.30	< 4.30	4.51	< 4.30	< 4.30	< 4.30	< 4.30	< 4.30	< 4.30	< 4.30	5.15	< 4.30	< 4.30	< 4.30	< 4.30
